≈ marks a conversion by molar mass, not a printed value. Calls of active or inactive are those of the source. The calls are words filed in the database; no cut-off is given here.

For data set [1], the target named is T1, Albumin (Homo sapiens, UniProt P02768). The experiment in a line: Binding affinity to human serum albumin at pH 7.4 at 298 K by fluorescence quenching analysis. It counts as ADME. The following applies: isolated protein. A digest of the protocol:
(§1)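 Intrinsic HSA Trp fluorescence was quenched by compound titration at pH 7.4 and at 286, 298 or 310 K. Excitation was 295 nm, emission scanned 300–450 nm, both slits 2.5 nm, 1.0 cm quartz cells. Data were fitted by Stern–Volmer analysis to give KSV. Kq was calculated assuming an HSA fluorescence lifetime of 6.4 × 10^-9 s.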

In data set [2] the target is T1, Albumin. The experiment in a line: Ratio of binding affinity to human serum albumin in presence of Cu2+ to binding affinity to human serum albumin absence of Cu2+. It counts as ADME. The note with it: isolated protein.
In another data set the test system is Candida. The experiment in a line: Antifungal activity against Candida mycoderma ATCC 96918 after 24 hrs by micro broth dilution method. It counts as functional. The following applies: ATCC 96918, 24 h. A digest of the protocol:
(§2)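 Fungi: C. albicans ATCC 76615 and C. mycoderma ATCC 96918. MICs by two-fold broth microdilution in 96-well plates per NCCLS. Fluconazole served as positive control.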

In another data set the test system is Salmonella typhi. The experiment in a line: Antibacterial activity against Bacillus typhi after 24 hrs by twofold serial dilution method. It counts as functional, Salmonella enterica subsp. enterica serovar Typhi. The note with it: Salmonella enterica. A digest of the protocol:
(§3)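 Two-fold broth microdilution per NCCLS recommendations. The MIC was read as the minimum inhibitory concentration. Chloromycin and Norfloxacin served as positive controls. Strains were Bacillus typhi (Gram-negative panel) and methicillin-resistant S. aureus N315.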

In data set [3] the target is T1, Albumin. The experiment in a line: Ratio of binding affinity to human serum albumin in presence of K+ to binding affinity to human serum albumin absence of K+. The format is ADME. The note with it: isolated protein.
The test system of data set [4] is DNA. The experiment in a line: Binding affinity to calf thymus DNA by UV-vis absorption spectra analysis. It counts as nucleic-acid assay. The following applies: Bos taurus.
For the next data set, the system named is Bacillus. The experiment in a line: Antibacterial activity against Bacillus proteus ATCC 13315 after 24 hrs by twofold serial dilution method. It counts as functional. The note with it: ATCC 13315, 24 h. A digest of the protocol: (§4)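 Bacterial strains: S. aureus ATCC 25923, B. subtilis ATCC 21216, M. luteus ATCC 4698, E. coli JM109, P. aeruginosa ATCC 27853, B. proteus ATCC 13315. MICs by two-fold broth microdilution in 96-well plates per NCCLS. Chloromycin and Norfloxacin served as positive controls.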

In data set [5] the target is T1, Albumin. The experiment in a line: Ratio of binding affinity to human serum albumin in presence of Zn2+ to binding affinity to human serum albumin absence of Zn2+. It counts as ADME. The following applies: isolated protein.
A further data set relates to Micrococcus luteus. The experiment in a line: Antibacterial activity against Micrococcus luteus ATCC 4698 after 24 hrs by twofold serial dilution method. The note with it: ATCC 4698, 24 h. The format is functional. In short, it runs like this:
as §4

Data set [6] addresses T1, Albumin. The experiment in a line: Ratio of binding affinity to human serum albumin in presence of Ni2+ to binding affinity to human serum albumin absence of Ni2+. The format is ADME. The note with it: isolated protein.
Data set [7] deals with T1, Albumin. The experiment in a line: Ratio of binding affinity to human serum albumin in presence of Mg2+ to binding affinity to human serum albumin absence of Mg2+. The format is ADME. The note with it: isolated protein.
In data set [8] the target is T1, Albumin. The experiment in a line: Ratio of binding affinity to human serum albumin in presence of Fe3+ to binding affinity to human serum albumin absence of Fe3+. It counts as ADME. The following applies: isolated protein.
For data set [9], the target named is T1, Albumin. The experiment in a line: Binding affinity to human serum albumin at pH 7.4 at 310 K by fluorescence quenching analysis. It counts as ADME. The note with it: isolated protein. A digest of the protocol: as §1
Data set [10] concerns Staphylococcus aureus. The experiment in a line: Antibacterial activity against Staphylococcus aureus ATCC 25923 after 24 hrs by twofold serial dilution method. The format is functional. The following applies: ATCC 25923, 24 h. A digest of the protocol:
as §4

For the next data set, the system named is Bacillus subtilis. The experiment in a line: Antibacterial activity against Bacillus subtilis ATCC 21216 after 24 hrs by twofold serial dilution method. It counts as functional. The note with it: ATCC 21216, 24 h. A digest of the protocol: as §4
For data set [11], the system named is DNA. The experiment in a line: Displacement of neutral red from calf thymus DNA by UV-vis absorption spectra analysis. It counts as nucleic-acid assay. The following applies: Bos taurus.
The test system of data set [12] is Staphylococcus aureus. The experiment in a line: Antibacterial activity against methicillin-resistant staphylococcus aureus N315 after 24 hrs by twofold serial dilution method. It counts as functional. The following applies: N315, 24 h. In short, it runs like this:
as §3

The target of data set [13] is T1, Albumin. The experiment in a line: Ratio of binding affinity to human serum albumin in presence of Pb2+ to binding affinity to human serum albumin absence of Pb2+. It counts as ADME. The note with it: isolated protein.
The target of data set [14] is T1, Albumin. The experiment in a line: Ratio of binding affinity to human serum albumin in presence of Ca2+ to binding affinity to human serum albumin absence of Ca2+. It counts as ADME. The note with it: isolated protein.
The subject of the next data set is Candida albicans. The experiment in a line: Antifungal activity against Candida albicans ATCC 76615 after 24 hrs by micro broth dilution method. It counts as functional. The following applies: ATCC 76615, 24 h. In short, it runs like this: as §2
A further data set concerns Escherichia coli. The experiment in a line: Antibacterial activity against Escherichia coli JM109 after 24 hrs by twofold serial dilution method. It counts as functional. The following applies: JM109, 24 h. In short, it runs like this:
as §4

For a further data set, the system named is Pseudomonas aeruginosa. The experiment in a line: Antibacterial activity against Pseudomonas aeruginosa ATCC 27853 after 24 hrs by twofold serial dilution method. The format is functional. The note with it: ATCC 27853, 24 h. In short, it runs like this: as §4
The target in data set [15] is T1, Albumin. The experiment in a line: Binding affinity to human serum albumin at pH 7.4 at 286 K by fluorescence quenching analysis. It counts as ADME. The following applies: isolated protein. A digest of the protocol:
as §1

T1 sequence (P02768 whole entry): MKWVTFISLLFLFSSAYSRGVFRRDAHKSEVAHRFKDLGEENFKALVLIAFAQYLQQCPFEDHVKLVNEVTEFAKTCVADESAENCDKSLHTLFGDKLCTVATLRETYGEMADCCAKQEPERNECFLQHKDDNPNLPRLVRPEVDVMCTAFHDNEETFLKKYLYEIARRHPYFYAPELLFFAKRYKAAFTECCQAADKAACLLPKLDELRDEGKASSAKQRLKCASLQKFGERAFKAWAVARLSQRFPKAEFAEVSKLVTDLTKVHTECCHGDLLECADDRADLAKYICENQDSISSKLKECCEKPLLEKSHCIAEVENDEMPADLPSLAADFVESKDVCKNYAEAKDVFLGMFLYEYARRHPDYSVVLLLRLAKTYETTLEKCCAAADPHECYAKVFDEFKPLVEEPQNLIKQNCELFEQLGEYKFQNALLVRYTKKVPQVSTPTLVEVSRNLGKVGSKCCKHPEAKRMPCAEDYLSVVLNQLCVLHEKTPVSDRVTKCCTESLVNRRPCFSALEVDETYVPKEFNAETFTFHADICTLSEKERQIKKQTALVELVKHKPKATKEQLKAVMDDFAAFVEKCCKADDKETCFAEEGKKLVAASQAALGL

For `O=C(/C(=C/c1ccccc1)n1cncn1)c1ccc(F)cc1N1CCCCC1`, the KSV on Albumin [1] was found to be 6.72 ×10⁴ L/mol; on Albumin [9] it was 5.84 ×10⁴ L/mol; at Albumin [15], 7.59 ×10⁴ L/mol. Besides, the Ratio on Albumin [2] is 0.959; on Albumin [3], 1.324; at Albumin [5] it was 0.918; on Albumin [6], 0.835; at Albumin [7] it was 1.068; at Albumin [8] it was 1.151. In addition, the Ratio was determined as 0.819 at Albumin [13] and 0.887 on Albumin [14]. The MIC against Candida is 8 µg/mL (≈ 21.3 µM); against Salmonella typhi it was 8 µg/mL (≈ 21.3 µM); in the data set with Bacillus it was 8 µg/mL (≈ 21.3 µM); in the data set with Micrococcus luteus it was 4 µg/mL (≈ 10.6 µM); with Staphylococcus aureus [10] it was 16 µg/mL (≈ 42.5 µM); with Bacillus subtilis, 8 µg/mL (≈ 21.3 µM). The MIC against Staphylococcus aureus [12] turned out to be 4 µg/mL (≈ 10.6 µM); against Candida albicans, 16 µg/mL (≈ 42.5 µM); against Escherichia coli it was 16 µg/mL (≈ 42.5 µM); against Pseudomonas aeruginosa it was 16 µg/mL (≈ 42.5 µM). Moreover, in the data set on DNA [4], the Activity entry is “Dose-dependent effect”. The compound further displayed a K in the data set on DNA [4] of 1.22 ×10⁴ L/mol. The outcome in the data set on DNA [11] was Active.

The values are drawn from ChEMBL document CHEMBL3098086, “Synthesis and biological evaluation of α-triazolyl chalcones as a new type of potential antimicrobial agents and their interaction with calf thymus DNA and human serum albumin” (Eur J Med Chem, 2014).
